Measured values published in ChEMBL document CHEMBL1128288, “7-Azetidinylquinolones as antibacterial agents. 3. Synthesis, properties and structure-activity relationships of the stereoisomers containing a 7-(3-amino-2-methyl-1-azetidinyl) moiety” (J Med Chem, 1995).
In brackets after ≈: the same amount, converted by molar mass.

Legend:
[1] = test system: Escherichia coli; assay: In vitro antibacterial activity measured as minimum inhibitory concentration, was evaluated on Escherichia coli ATCC 23559(Ec).; format: functional
Outline: (§1)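 Serial 2-fold agar dilution in Mueller Hinton medium, run side by side with reference quinolones. Inoculum 10^5 cfu/mL; compound range 0.007–16 µg/mL.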

[2] = test system: Escherichia coli; assay: In vivo efficacy as ED50 against Escherichia coli HM-42 by oral administration in mice.; format: functional
Outline: (§2)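 Mice, 4 groups of 10, infected intraperitoneally with slightly more than the LD100 of the organism. A single oral dose was given immediately after infection, with four doses (one per group) chosen from in vitro activity. Survival was scored after one week. ED50 (total dose, mg/kg, protecting 50%) was interpolated among group survival rates.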

[3] = test system: Pseudomonas aeruginosa; assay: In vivo efficacy as ED50 against Pseudomonas aeruginosa HS-116 by oral administration in mice.; format: functional; outline: as §2
[4] = test system: Staphylococcus aureus; assay: In vitro antibacterial activity measured as minimum inhibitory concentration was evaluated on Staphylococcus aureus ATCC 25178 (Sa).; format: functional; outline: as §1
[5] = test system: Proteus vulgaris; assay: In vitro antibacterial activity measured as minimum inhibitory concentration was evaluated on proteus vulgaris ATCC 8427 (Pv).; format: functional; outline: as §1
[6] = test system: Morganella morganii; assay: In vitro antibacterial activity measured as minimum inhibitory concentration was evaluated on morganella morganii ATCC 8019 (Mm).; format: functional; outline: as §1
[7] = test system: Enterococcus faecalis; assay: In vitro antibacterial activity measured as minimum inhibitory concentration was evaluated on Streptococcus faecalis ATCC 10541 (Sf).; format: functional; outline: as §1
[8] = test system: Bacillus subtilis; assay: In vitro antibacterial activity measured as minimum inhibitory concentration was evaluated on Bacillus subtilis ATCC 6633(Bs).; format: functional; outline: as §1
[9] = test system: Klebsiella pneumoniae; assay: In vitro antibacterial activity measured as minimum inhibitory concentration was evaluated on klebsiella pneumoniae ATCC 10031 (Kp).; format: functional
Outline: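 Serial 2-fold agar dilution in Mueller Hinton medium, run side by side with reference quinolones.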

[10] = test system: Staphylococcus epidermidis; assay: In vitro antibacterial activity measured as minimum inhibitory concentration was evaluated on Staphylococcus epidermidis ATCC 155-1 (Se).; format: functional; outline: as §1
[11] = test system: Bacillus cereus; assay: In vitro antibacterial activity measured as minimum inhibitory concentration was evaluated on Bacillus cereus ATCC 11778 (Bc).; format: functional; outline: as §1
[12] = mouse, in vivo, po, 50 mg/kg
[13] = test system: Pseudomonas aeruginosa; assay: In vitro antibacterial activity measured as minimum inhibitory concentration was evaluated on Pseudomonas aeruginosa ATCC 10145 (Pa).; format: functional; outline: as §1
[14] = test system: Staphylococcus aureus; assay: In vivo efficacy as ED50 against Staphylococcus aureus HS-93 by oral administration in mice.; format: functional; details: Staphylococcus aureus, po; read-out: ED50; outline: as §2
[15] = test system: Enterobacter cloacae; assay: In vitro antibacterial activity measured as minimum inhibitory concentration, was evaluated on Enterobacter cloacae ATCC 23355 (Ecl).; format: functional
[16] = Solubility at pH 7.4 buffer.; format: physicochemical
Outline: (§3)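 Excess solid was shaken 24 h at 25 °C in water or in 0.05 M phosphate buffer pH 7.4, then filtered (0.22 µm) with the first portion discarded. The filtrate was diluted with 0.1 N HCl or NaOH and measured spectrophotometrically at the compound's absorbance maximum.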

[17] = Solubility in water was determined at 25 degrees Centigrade; format: physicochemical; outline: as §3
[18] = Escherichia coli, ATCC 23559, read-out: MIC
[19] = Escherichia coli, po, read-out: ED50
[20] = Pseudomonas aeruginosa, po, read-out: ED50
[21] = Staphylococcus aureus, ATCC 25178, read-out: MIC
[22] = Proteus vulgaris, ATCC 8427, read-out: MIC
[23] = Morganella morganii, ATCC 8019, read-out: MIC
[24] = Enterococcus faecalis, ATCC 10541, read-out: MIC
[25] = Bacillus subtilis, ATCC 6633, read-out: MIC
[26] = Klebsiella pneumoniae, ATCC 10031, read-out: MIC
[27] = Staphylococcus epidermidis, ATCC 155-1, read-out: MIC
[28] = Bacillus cereus, ATCC 11778, read-out: MIC
[29] = Pseudomonas aeruginosa, ATCC 10145, read-out: MIC
[30] = Enterobacter cloacae, ATCC 23355, read-out: MIC

Structure (SMILES) | MIC [1, 18] [µg/mL] | ED50 [2, 19] [mg/kg] | ED50 [3, 20] [mg/kg] | MIC [4, 21] [µg/mL] | MIC [5, 22] [µg/mL] | MIC [6, 23] [µg/mL] | MIC [7, 24] [µg/mL] | MIC [8, 25] [µg/mL] | MIC [9, 26] [µg/mL] | MIC [10, 27] [µg/mL] | MIC [11, 28] [µg/mL] | AUC [12] [ng·h/mL] | MIC [13, 29] [µg/mL] | ED50 [14] [mg/kg] | MIC [15, 30] [µg/mL] | further results
C[C@@H]1[C@@H](N)CN1c1cc2c(cc1F)c(=O)c(C(=O)O)cn2-c1ccc(F)cc1F | 0.5 (≈ 1.24 µM) | 10 | 90 | 0.25 (≈ 0.62 µM) | 2 (≈ 4.96 µM) | 1 (≈ 2.48 µM) | 4 (≈ 9.92 µM) | 0.25 (≈ 0.62 µM) | 0.25 (≈ 0.62 µM) | 0.25 (≈ 0.62 µM) | 0.5 (≈ 1.24 µM) | 35900 | 8 (≈ 19.8 µM) | 16.1 | 1 (≈ 2.48 µM) | –
C[C@@H]1[C@@H](N)CN1c1c(F)cc2c(=O)c(C(=O)O)cn(C3CC3)c2c1F (stereo in doubt; 22b) | – | – | – | – | – | – | – | – | – | – | – | 13600 | – | 12.2 | – | MIC [1]: 0.25 µg/mL (≈ 0.716 µM); ED50 [2]: 10.2 mg/kg; ED50 [3]: 65 mg/kg; MIC [4]: 0.25 µg/mL (≈ 0.716 µM); MIC [5]: 0.5 µg/mL (≈ 1.43 µM); MIC [6]: 0.25 µg/mL (≈ 0.716 µM); MIC [7]: 2 µg/mL (≈ 5.73 µM); MIC [8]: 0.12 µg/mL (≈ 0.344 µM); MIC [9]: 0.12 µg/mL (≈ 0.344 µM); MIC [10]: 0.25 µg/mL (≈ 0.716 µM); MIC [11]: 0.5 µg/mL (≈ 1.43 µM); MIC [13]: 4 µg/mL (≈ 11.5 µM); MIC [15]: 0.25 µg/mL (≈ 0.716 µM)
CC1C(N)CN1c1c(F)cc2c(=O)c(C(=O)O)cn3c2c1OC[C@@H]3C (single isomer, unassigned) | 0.015 (≈ 0.0432 µM) | 5.9 | 26 | 0.015 (≈ 0.0432 µM) | 0.06 (≈ 0.173 µM) | 0.015 (≈ 0.0432 µM) | 0.12 (≈ 0.345 µM) | 0.015 (≈ 0.0432 µM) | 0.015 (≈ 0.0432 µM) | 0.015 (≈ 0.0432 µM) | 0.06 (≈ 0.173 µM) | 2300 | 0.25 (≈ 0.72 µM) | 6.9 | 0.015 (≈ 0.0432 µM) | –
C[C@@H]1[C@@H](N)CN1c1c(F)cc2c(=O)c(C(=O)O)cn(-c3ccc(F)cc3)c2c1F | 0.06 (≈ 0.149 µM) | 2.1 | 53 | 0.12 (≈ 0.298 µM) | 0.25 (≈ 0.62 µM) | 0.12 (≈ 0.298 µM) | 1 (≈ 2.48 µM) | 0.06 (≈ 0.149 µM) | 0.015 (≈ 0.0372 µM) | 0.25 (≈ 0.62 µM) | 0.12 (≈ 0.298 µM) | 40900 | 0.5 (≈ 1.24 µM) | 4.8 | 0.015 (≈ 0.0372 µM) | –
C[C@@H]1[C@@H](N)CN1c1nc2c(cc1F)c(=O)c(C(=O)O)cn2-c1ccc(F)cc1F | 0.5 (≈ 1.24 µM) | 10.3 | 400 | 0.5 (≈ 1.24 µM) | 2 (≈ 4.95 µM) | 1 (≈ 2.47 µM) | 4 (≈ 9.89 µM) | 0.25 (≈ 0.618 µM) | 0.25 (≈ 0.618 µM) | 0.5 (≈ 1.24 µM) | 0.5 (≈ 1.24 µM) | 28300 | 8 (≈ 19.8 µM) | 8.6 | 1 (≈ 2.47 µM) | –
C[C@H]1[C@H](N)CN1c1nc2c(cc1F)c(=O)c(C(=O)O)cn2C1CC1 (single isomer, unassigned) | 0.015 (≈ 0.0451 µM) | 1 | 34 | 0.06 (≈ 0.181 µM) | – | 0.015 (≈ 0.0451 µM) | 0.12 (≈ 0.361 µM) | 0.015 (≈ 0.0451 µM) | 0.015 (≈ 0.0451 µM) | 0.06 (≈ 0.181 µM) | 0.015 (≈ 0.0451 µM) | 19200 | 0.12 (≈ 0.361 µM) | 4.6 | 0.015 (≈ 0.0451 µM) | solubility [16]: 16.5 µg/mL (≈ 49.6 µM); solubility [17]: 23 µg/mL (≈ 69.2 µM)
CCC[C@H](N)C(=O)N[C@@H]1CN(c2cc3c(cc2F)c(=O)c(C(=O)O)cn3-c2ccc(F)cc2F)[C@H]1C | 0.5 (≈ 0.995 µM) | – | – | 0.5 (≈ 0.995 µM) | 8 (≈ 15.9 µM) | 4 (≈ 7.96 µM) | 4 (≈ 7.96 µM) | 0.25 (≈ 0.498 µM) | 0.25 (≈ 0.498 µM) | 0.5 (≈ 0.995 µM) | 0.5 (≈ 0.995 µM) | – | 16 (≈ 31.8 µM) | – | 1 (≈ 1.99 µM) | solubility [16]: > 500 µg/mL; solubility [17]: > 500 µg/mL
